Experimental data published in ChEMBL document CHEMBL1126152, “Fluoronaphthyridines as antibacterial agents. 4. Synthesis and structure-activity relationships of 5-substituted-6-fluoro-7-(cycloalkylamino)-1,4-dihydro-4-oxo-1,8- naphthyridine-3-carboxylic acids” (J Med Chem, 1992).
Values after ≈ are worked out from the molar mass of the structure shown.

Columns and labels:
[1] = tested on: Escherichia coli; experiment: In vitro for antibacterial activity against Escherichia coli; format: functional
Outline: (§1)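 MIC by serial 2-fold broth dilution in nutrient broth with an inoculum of 10^6 CFU/mL. Compound range was 0.0005–250 μg/mL. Plates were incubated 18 h at 37 °C. MIC was taken as the lowest concentration preventing visible growth.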

[2] = tested on: Staphylococcus aureus; experiment: Antibacterial activity against Staphylococcus aureus; format: functional
[3] = tested on: Streptococcus pneumoniae; experiment: Antibacterial activity against Streptococcus pneumoniae; format: functional
[4] = tested on: Bacteroides fragilis; experiment: In vitro for antibacterial activity against […].; format: functional; outline: as §1
[5] = tested on: Enterobacter cloacae; experiment: In vitro for antibacterial activity against Enterobacter cloacae; format: functional
[6] = tested on: Pseudomonas aeruginosa; experiment: In vitro for antibacterial activity against Pseudomonas aeruginosa; format: functional; outline: as §1
[7] = tested on: Enterococcus faecalis; experiment: In vitro for antibacterial activity against Enterococcus faecalis; format: functional; outline: as §1
[8] = tested on: Proteus mirabilis; experiment: In vitro for antibacterial activity against Proteus mirabilis; format: functional; outline: as §1
[9] = tested on: Klebsiella pneumoniae; experiment: In vitro for antibacterial activity against Klebsiella pneumoniae; format: functional; outline: as §1
[10] = tested on: Morganella morganii; experiment: In vitro for antibacterial activity against Morganella morganii; format: functional; outline: as §1
[11] = tested on: Serratia marcescens; experiment: In vitro for antibacterial activity against Serratia marcescens; format: functional; outline: as §1
[12] = tested on: Escherichia coli; experiment: Compound was tested for […] against Escherichia coli A 15119 after oral administration of drug in mice; format: functional; settings: read-out: PD50
Outline: (§2)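 Mouse protection test against systemic infection. Compound was dissolved in sterile water and given orally to female OF1-strain Swiss mice weighing 18–25 g, with five mice per group.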

[13] = Lethal dose was determined in OF1-strain female Swiss mice after oral administration of the drug; settings: mouse, in vivo
[14] = tested on: Streptococcus pneumoniae; experiment: animal or person; format: functional; settings: in Mus musculus, po, read-out: PD50
[15] = Partition coefficient (logD); settings: octanol/water
[16] = tested on: Staphylococcus aureus; experiment: animal or person; format: functional; settings: in Mus musculus, po, read-out: PD50
[17] = Lethal dose was determined in OF1-strain female Swiss mice after intra venous administration of the drug; settings: mouse, in vivo, iv
[18] = tested on: Pseudomonas aeruginosa; experiment: animal or person; format: functional; settings: in Mus musculus, po, read-out: PD50
[19] = Solubility was measured at PH - 7.2 buffer
[20] = species: Mus musculus; settings: in vivo
[21] = in vivo; settings: mouse, plasma, T1/2
[22] = tested on: Staphylococcus; experiment: Compound was tested for […] against Staphylococcus aureus A 15090 after oral administration of drug in mice; format: functional; settings: read-out: PD50; outline: as §2

SMILES	MIC [1] [µg/mL]	MIC [2] [µg/mL]	MIC [3] [µg/mL]	MIC [4] [µg/mL]	MIC [5] [µg/mL]	MIC [6] [µg/mL]	MIC [7] [µg/mL]	MIC [8] [µg/mL]	MIC [9] [µg/mL]	MIC [10] [µg/mL]	MIC [11] [µg/mL]	ED50 [12] [mg/kg]	LD50 [13] [mg/kg]	ED50 [14] [mg/kg]	logD [15]	LD50 [17] [mg/kg]	ED50 [18] [mg/kg]	solubility [19] [µg/mL]	also measured
Cc1c(F)c(N2CC3CCC2CN3)nc2c1c(=O)c(C(=O)O)cn2C1CC1 (stereo not given)	0.008 (≈ 0.0215 µM)	0.03 (≈ 0.0806 µM)	0.13 (≈ 0.349 µM)	16 (≈ 43 µM)	0.06 (≈ 0.161 µM)	0.5 (≈ 1.34 µM)	0.13 (≈ 0.349 µM)	0.13 (≈ 0.349 µM)	0.016 (≈ 0.043 µM)	0.06 (≈ 0.161 µM)	0.13 (≈ 0.349 µM)	–	–	–	–	–	–	–	–
Cc1c(F)c(N2CC3CC2CN3)nc2c1c(=O)c(C(=O)O)cn2C1CC1 (stereo not given)	0.002 (≈ 0.00558 µM)	0.002 (≈ 0.00558 µM)	0.13 (≈ 0.363 µM)	1 (≈ 2.79 µM)	0.002 (≈ 0.00558 µM)	0.25 (≈ 0.698 µM)	0.13 (≈ 0.363 µM)	0.016 (≈ 0.0446 µM)	0.002 (≈ 0.00558 µM)	0.016 (≈ 0.0446 µM)	0.03 (≈ 0.0837 µM)	0.9	1750	43	0.48	131	2.7	20 (≈ 55.8 µM)	ED50 [16]: 5.4 mg/kg
CCc1c(F)c(N2CC[C@H](N)C2)nc2c1c(=O)c(C(=O)O)cn2C1CC1	0.25 (≈ 0.694 µM)	1 (≈ 2.77 µM)	1 (≈ 2.77 µM)	1 (≈ 2.77 µM)	0.25 (≈ 0.694 µM)	4 (≈ 11.1 µM)	16 (≈ 44.4 µM)	2 (≈ 5.55 µM)	0.25 (≈ 0.694 µM)	0.5 (≈ 1.39 µM)	0.5 (≈ 1.39 µM)	–	–	–	1.37	–	–	70 (≈ 194 µM)	–
Cc1c(F)c(N2CC[C@H](N)C2)nc2c1c(=O)c(C(=O)O)cn2-c1ccc(F)cc1	0.002 (≈ 0.005 µM)	0.004 (≈ 0.00999 µM)	0.03 (≈ 0.0749 µM)	–	0.002 (≈ 0.005 µM)	0.25 (≈ 0.624 µM)	0.06 (≈ 0.15 µM)	0.008 (≈ 0.02 µM)	0.002 (≈ 0.005 µM)	0.008 (≈ 0.02 µM)	0.03 (≈ 0.0749 µM)	4.9	2500	14.4	0.91	94	2.9	80 (≈ 200 µM)	ED50 [16]: 4.2 mg/kg
Cc1c(F)c(N2CC[C@H](N)C2)nc2c1c(=O)c(C(=O)O)cn2-c1ccc(F)cc1F	0.002 (≈ 0.00478 µM)	0.002 (≈ 0.00478 µM)	0.03 (≈ 0.0717 µM)	0.25 (≈ 0.598 µM)	0.002 (≈ 0.00478 µM)	0.25 (≈ 0.598 µM)	0.06 (≈ 0.143 µM)	0.008 (≈ 0.0191 µM)	0.002 (≈ 0.00478 µM)	0.03 (≈ 0.0717 µM)	0.03 (≈ 0.0717 µM)	1.8	2500	7.9	1.22	84	2.2	50 (≈ 120 µM)	ED50 [16]: 1.7 mg/kg
NC1CCN(c2nc3c(cc2F)c(=O)c(C(=O)O)cn3-c2ccc(F)cc2F)C1 (stereo not given) [TOSUFLOXACIN]	0.004 (≈ 0.00989 µM)	0.016 (≈ 0.0396 µM)	0.06 (≈ 0.148 µM)	1 (≈ 2.47 µM)	0.03 (≈ 0.0742 µM)	0.25 (≈ 0.618 µM)	0.25 (≈ 0.618 µM)	0.03 (≈ 0.0742 µM)	0.016 (≈ 0.0396 µM)	0.06 (≈ 0.148 µM)	0.13 (≈ 0.322 µM)	1.8	2500	11.4	0.1	81	2.9	20 (≈ 49.5 µM)	T1/2 [20]: 1.38 h; half-life [21]: 2.4 h; ED50 [22]: 2.1 mg/kg
N[C@H]1CCN(c2nc3c(c(-c4ccccc4)c2F)c(=O)c(C(=O)O)cn3C2CC2)C1	1 (≈ 2.45 µM)	2 (≈ 4.9 µM)	8 (≈ 19.6 µM)	125 (≈ 306 µM)	2 (≈ 4.9 µM)	32 (≈ 78.3 µM)	64 (≈ 157 µM)	16 (≈ 39.2 µM)	2 (≈ 4.9 µM)	8 (≈ 19.6 µM)	16 (≈ 39.2 µM)	–	–	–	–	–	–	–	–

Further lines, with some results ahead:

MIC [1] [µg/mL]	MIC [2] [µg/mL]	MIC [3] [µg/mL]	MIC [4] [µg/mL]	MIC [5] [µg/mL]	MIC [6] [µg/mL]	MIC [7] [µg/mL]	MIC [8] [µg/mL]	MIC [9] [µg/mL]	MIC [10] [µg/mL]	MIC [11] [µg/mL]	SMILES	ED50 [12] [mg/kg]	LD50 [13] [mg/kg]	ED50 [14] [mg/kg]	logD [15]	LD50 [17] [mg/kg]	ED50 [18] [mg/kg]	solubility [19] [µg/mL]	also measured
0.016 (≈ 0.0396 µM)	0.03 (≈ 0.0742 µM)	0.5 (≈ 1.24 µM)	2 (≈ 4.95 µM)	0.03 (≈ 0.0742 µM)	0.5 (≈ 1.24 µM)	1 (≈ 2.47 µM)	0.06 (≈ 0.148 µM)	0.03 (≈ 0.0742 µM)	0.13 (≈ 0.322 µM)	0.13 (≈ 0.322 µM)	O=C(O)c1cn(-c2ccc(F)cc2F)c2nc(N3CCNCC3)c(F)cc2c1=O	–	–	–	–	–	–	–	–
0.06 (≈ 0.174 µM)	0.13 (≈ 0.378 µM)	–	–	0.03 (≈ 0.0871 µM)	0.25 (≈ 0.726 µM)	1 (≈ 2.9 µM)	0.06 (≈ 0.174 µM)	0.06 (≈ 0.174 µM)	0.06 (≈ 0.174 µM)	0.25 (≈ 0.726 µM)	O=C(O)c1cn(C2CC2)c2nc(N3CC4CC3CN4)c(F)cc2c1=O (stereo not given)	–	–	–	–	–	–	90 (≈ 261 µM)	–
0.06 (≈ 0.166 µM)	0.03 (≈ 0.0828 µM)	1 (≈ 2.76 µM)	> 32	0.25 (≈ 0.69 µM)	4 (≈ 11 µM)	2 (≈ 5.52 µM)	0.5 (≈ 1.38 µM)	0.06 (≈ 0.166 µM)	0.25 (≈ 0.69 µM)	0.25 (≈ 0.69 µM)	Cc1c(F)c(N2CCNCC2)nc2c1c(=O)c(C(=O)O)cn2C(C)(C)C	–	–	–	–	–	–	–	–
0.5 (≈ 1.39 µM)	0.5 (≈ 1.39 µM)	0.25 (≈ 0.694 µM)	1 (≈ 2.77 µM)	1 (≈ 2.77 µM)	16 (≈ 44.4 µM)	16 (≈ 44.4 µM)	8 (≈ 22.2 µM)	1 (≈ 2.77 µM)	4 (≈ 11.1 µM)	1 (≈ 2.77 µM)	CCc1c(F)c(N2CCNCC2)nc2c1c(=O)c(C(=O)O)cn2C1CC1	–	–	–	–	–	–	–	–
